Measurements: the RNAGym collection of RNA variant scans (doi:10.1002/anie.201605470)

B1: Osa-1-4 twister ribozyme (parent)
chain: CCGCCUAACACUGCCAAUGCCGGUCCCAAGCCCGGAUAAAAGUGGAGGGGGCGG

Variants of: B1
Experiment: self-cleavage, relative activity (ratio to wild type); higher = more cleavage; co-transcriptional
Method in brief: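 The 48 positions downstream of the cleavage site in a 54-nucleotide Oryza sativa twister ribozyme template were synthesised at 97 % wild-type base and 1 % of each other base. The template was transcribed in vitro at 37 °C for 2 h, with self-cleavage allowed during transcription. Reads with or without upstream sequence after deep sequencing marked cleavage status, and relative activity is fraction cleaved normalised to wild type.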

**Q.** Which self-cleavage does the source give for C25U G34A here?
**A.** 0.85

**Q.** For C25U G34C, which self-cleavage is on record?
**A.** 0.5

**Q.** For C25U G34U, which self-cleavage is on record?
**A.** 0.77

**Q.** For C25U G35A, which self-cleavage is on record?
**A.** 0.87

**Q.** For C25U G35C, which self-cleavage is on record?
**A.** 0.09

**Q.** For C25U G35U, which self-cleavage is on record?
**A.** 0.72

**Q.** Which self-cleavage does the source give for C25U G42A here?
**A.** 0.22

**Q.** With C25U G42C as the variant, how does the self-cleavage read?
**A.** 0.11

**Q.** With C25U G42U as the variant, how does the self-cleavage read?
**A.** 0.05

**Q.** Which self-cleavage does the source give for C25U G44A here?
**A.** 0.32

**Q.** For C25U G44C, which self-cleavage is on record?
**A.** 0.84

**Q.** Which self-cleavage does the source give for C25U G44U here?
**A.** 0.56

**Q.** For C25U G45A, which self-cleavage is on record?
**A.** 0.06

**Q.** With C25U G45C as the variant, how does the self-cleavage read?
**A.** 0.05

**Q.** With C25U G45U as the variant, how does the self-cleavage read?
**A.** 0.05

**Q.** Which self-cleavage does the source give for C25U G47A here?
**A.** 0.09

**Q.** Which self-cleavage does the source give for C25U G47C here?
**A.** 0.06

**Q.** For C25U G47U, which self-cleavage is on record?
**A.** 0.07

**Q.** For C25U G48A, which self-cleavage is on record?
**A.** 0.07

**Q.** Which self-cleavage does the source give for C25U G48C here?
**A.** 0.06

**Q.** With C25U G48U as the variant, how does the self-cleavage read?
**A.** 0.04

**Q.** With C25U G49A as the variant, how does the self-cleavage read?
**A.** 0.77

**Q.** Which self-cleavage does the source give for C25U G49C here?
**A.** 0.06

**Q.** Which self-cleavage does the source give for C25U G49U here?
**A.** 0.71

**Q.** For C25U G50A, which self-cleavage is on record?
**A.** 0.87

**Q.** Which self-cleavage does the source give for C25U G50C here?
**A.** 0.23

**Q.** With C25U G50U as the variant, how does the self-cleavage read?
**A.** 0.52

**Q.** Which self-cleavage does the source give for C25U G51A here?
**A.** 0.51

**Q.** With C25U G51C as the variant, how does the self-cleavage read?
**A.** 0.06

**Q.** Which self-cleavage does the source give for C25U G51U here?
**A.** 0.17

**Q.** Which self-cleavage does the source give for C25U G53A here?
**A.** 0.25

**Q.** Which self-cleavage does the source give for C25U G53C here?
**A.** 0.06

**Q.** For C25U G53U, which self-cleavage is on record?
**A.** 0.11

**Q.** With C25U G54A as the variant, how does the self-cleavage read?
**A.** 0.34

**Q.** For C25U G54C, which self-cleavage is on record?
**A.** 0.31

**Q.** For C25U G54U, which self-cleavage is on record?
**A.** 0.56

**Q.** For C25U U12A, which self-cleavage is on record?
**A.** 0.18

**Q.** Which self-cleavage does the source give for C25U U12C here?
**A.** 0.09

**Q.** With C25U U12G as the variant, how does the self-cleavage read?
**A.** 0.17

**Q.** For C25U U18A, which self-cleavage is on record?
**A.** 0.75

**Q.** With C25U U18C as the variant, how does the self-cleavage read?
**A.** 0.84

**Q.** With C25U U18G as the variant, how does the self-cleavage read?
**A.** 0.89

**Q.** With C25U U24A as the variant, how does the self-cleavage read?
**A.** 0.06

**Q.** With C25U U24C as the variant, how does the self-cleavage read?
**A.** 0.08

**Q.** For C25U U24G, which self-cleavage is on record?
**A.** 0.04

**Q.** For C25U U37A, which self-cleavage is on record?
**A.** 0.74

**Q.** With C25U U37C as the variant, how does the self-cleavage read?
**A.** 0.95

**Q.** Which self-cleavage does the source give for C25U U37G here?
**A.** 0.96

**Q.** Which self-cleavage does the source give for C25U U43A here?
**A.** 0.29

**Q.** Which self-cleavage does the source give for C25U U43C here?
**A.** 0.13

**Q.** For C25U U43G, which self-cleavage is on record?
**A.** 0.17

**Q.** Which self-cleavage does the source give for C26A here?
**A.** 0.06

**Q.** With C26A C9A as the variant, how does the self-cleavage read?
**A.** 0.02

**Q.** Which self-cleavage does the source give for C26A C9G here?
**A.** 0.05

**Q.** With C26A C9U as the variant, how does the self-cleavage read?
**A.** 0.03

**Q.** For C26A C27A, which self-cleavage is on record?
**A.** 0.05

**Q.** With C26A C27G as the variant, how does the self-cleavage read?
**A.** 0.03

**Q.** For C26A C27U, which self-cleavage is on record?
**A.** 0.03

**Q.** Which self-cleavage does the source give for C26A C31A here?
**A.** 0.02

**Q.** With C26A C31G as the variant, how does the self-cleavage read?
**A.** 0.03

**Q.** For C26A C31U, which self-cleavage is on record?
**A.** 0.06

**Q.** With C26A C32A as the variant, how does the self-cleavage read?
**A.** 0.05

**Q.** With C26A C32G as the variant, how does the self-cleavage read?
**A.** 0.03

**Q.** Which self-cleavage does the source give for C26A C32U here?
**A.** 0.01

**Q.** Which self-cleavage does the source give for C26A C33A here?
**A.** 0.05

**Q.** With C26A C33G as the variant, how does the self-cleavage read?
**A.** 0.02

**Q.** Which self-cleavage does the source give for C26A C33U here?
**A.** 0.04

**Q.** For C26A C52A, which self-cleavage is on record?
**A.** 0.08

**Q.** For C26A C52G, which self-cleavage is on record?
**A.** 0.08

**Q.** Which self-cleavage does the source give for C26A C52U here?
**A.** 0.07

**Q.** With C26A G13A as the variant, how does the self-cleavage read?
**A.** 0.02

**Q.** With C26A G13C as the variant, how does the self-cleavage read?
**A.** 0.01

**Q.** With C26A G13U as the variant, how does the self-cleavage read?
**A.** 0.02

**Q.** Which self-cleavage does the source give for C26A G19A here?
**A.** 0.04

**Q.** For C26A G19C, which self-cleavage is on record?
**A.** 0.02

**Q.** Which self-cleavage does the source give for C26A G19U here?
**A.** 0.03

**Q.** Which self-cleavage does the source give for C26A G22A here?
**A.** 0.07

**Q.** With C26A G22C as the variant, how does the self-cleavage read?
**A.** 0.02

**Q.** For C26A G22U, which self-cleavage is on record?
**A.** 0.05

**Q.** Which self-cleavage does the source give for C26A G23A here?
**A.** 0.04

**Q.** For C26A G23C, which self-cleavage is on record?
**A.** 0.01

**Q.** With C26A G23U as the variant, how does the self-cleavage read?
**A.** 0.02

**Q.** For C26A G30A, which self-cleavage is on record?
**A.** 0.01
